Measured values as given in ChEMBL document CHEMBL3596168, “Novel inhibitors of RANKL-induced osteoclastogenesis: Design, synthesis, and biological evaluation of 6-(2,4-difluorophenyl)-3-phenyl-2H-benzo[e][1,3]oxazine-2,4(3H)-diones” (Bioorg Med Chem, 2015).
Activity calls are given as the source filed them. The calls are words filed in the database; no cut-off is given here.

Key:
[1] = target: T1, Tumor necrosis factor ligand superfamily member 11 (Mus musculus) (UniProt O35235); assay: Inhibition of recombinant mouse RANKL-induced osteoclastogenesis of mouse RAW264.7 cells assessed as reduction of TRAP-positive multinucleated cells at 5 uM after 4 days by light microscopic analysis relative to control; type: cell-based
T1 sequence (whole entry): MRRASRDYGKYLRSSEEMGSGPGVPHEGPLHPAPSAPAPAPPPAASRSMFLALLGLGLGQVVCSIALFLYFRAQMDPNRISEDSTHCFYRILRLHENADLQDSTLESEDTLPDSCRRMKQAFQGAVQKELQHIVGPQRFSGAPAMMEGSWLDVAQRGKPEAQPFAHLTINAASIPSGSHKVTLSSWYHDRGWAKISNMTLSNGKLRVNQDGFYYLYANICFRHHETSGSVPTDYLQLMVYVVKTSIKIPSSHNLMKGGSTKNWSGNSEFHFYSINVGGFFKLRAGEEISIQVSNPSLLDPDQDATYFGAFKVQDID
Method in brief: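 RAW264.7 cells were cultured 4 days in α-MEM with 10% FBS, 2 mM L-glutamine and RANKL 100 ng/mL, with or without compound at 5 µM. Medium was changed on day 2. Cells were fixed in acetone/citrate/formaldehyde and stained for TRAP for 1 h at 37 °C. TRAP+ cells with three or more nuclei were counted by light microscopy. Inhibition = 100% − MNCs (%). At least three independent experiments.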

[2] = Cytotoxicity against mouse RAW264.7 cells assessed as cell viability at 5 uM after 24 hrs by MTT assay relative to control; type: cell-based; details: read-out: Activity
Method in brief: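 RAW264.7 cells, 1 × 10⁴ per well in DMEM with 10% FBS, were exposed to compounds for 24 h. MTT (500 µg/mL) was then added for 1 h at 37 °C, formazan was dissolved in DMSO, and absorbance was read at 540 nm. Viability at 5 µM is relative to untreated control. At least three independent experiments, mean ± SD.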

[3] = target: T1, Tumor necrosis factor ligand superfamily member 11 (Mus musculus); assay: Inhibition of recombinant mouse RANKL-induced TRAP activity in mouse RAW264.7 cells using 4-nitrophenyl phosphate as TRAP substrate preincubated for 4 days followed by substrate addition measured after 15 mins by ELISA reader analysis; type: cell-based
Method in brief: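 RAW264.7 cells (2 × 10⁴ per well) were cultured 4 days in α-MEM with 10% FBS, 2 mM L-glutamine and murine RANKL 100 ng/mL, with or without compound. Cells were lysed in 0.1% Triton X-100/50 mM Tris-HCl pH 7.2 on ice. They were incubated with 2 mg/mL 4-nitrophenyl phosphate in 0.09 M citrate for 15 min at 37 °C, stopped with 0.1 N NaOH, and read at 405 nm. Protein was measured by BCA.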

[4] = target: T1, Tumor necrosis factor ligand superfamily member 11 (Mus musculus); assay: Inhibition of recombinant mouse RANKL-induced osteoclastogenesis of mouse RAW264.7 cells assessed as suppression of NFATc1 mRNA expression at 2.5 to 5 uM preincubated for 1 hr followed by RANKL addition measured after 24 hrs by RT-PCR analysis; type: cell-based
Method in brief: (§1)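 RAW264.7 cells (1 × 10⁵ per dish) were serum-starved 24 h in α-MEM, pretreated with compound for 1 h, then given RANKL (100 ng/mL) for 24 h. Total RNA (2 µg) was reverse-transcribed with oligo(dT) and amplified with mouse-specific primers. Products were resolved on 1.5% agarose with EtBr and densities normalized to GAPDH, as % of control. At least two independent experiments.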

[5] = target: T1, Tumor necrosis factor ligand superfamily member 11 (Mus musculus); assay: Inhibition of recombinant mouse RANKL-induced osteoclastogenesis of mouse RAW264.7 cells assessed as suppression of c-fos mRNA expression at 2.5 to 5 uM preincubated for 1 hr followed by RANKL addition measured after 24 hrs by RT-PCR analysis; type: cell-based; method in brief: as §1
[6] = target: T1, Tumor necrosis factor ligand superfamily member 11 (Mus musculus); assay: Inhibition of recombinant mouse RANKL-induced osteoclastogenesis of mouse RAW264.7 cells assessed as suppression of TRAP mRNA expression at 2.5 to 5 uM preincubated for 1 hr followed by RANKL addition measured after 24 hrs by RT-PCR analysis; type: cell-based; method in brief: as §1
[7] = target: T1, Tumor necrosis factor ligand superfamily member 11 (Mus musculus); assay: Inhibition of recombinant mouse RANKL-induced osteoclastogenesis of mouse RAW264.7 cells assessed as suppression of cathepsin K mRNA expression at 2.5 to 5 uM preincubated for 1 hr followed by RANKL addition measured after 24 hrs by RT-PCR analysis; type: cell-based; method in brief: as §1
[8] = target: T1, Tumor necrosis factor ligand superfamily member 11 (Mus musculus); assay: Inhibition of recombinant mouse RANKL-induced NF-kappaB expression in nucleus of mouse RAW264.7 cells at 5 uM preincubated for 1 hr followed by RANKL addition measured after 24 hrs by ELISA plate analysis; type: cell-based
Method in brief: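 Cells were pretreated 1 h with compound in α-MEM/10% FBS, then stimulated with RANKL (100 ng/mL) for 24 h. NF-κB p65 DNA binding in nuclear extracts was measured on plates coated with the response element, using primary plus tagged secondary antibody. Absorbance was read at 450 nm.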

[9] = target: T1, Tumor necrosis factor ligand superfamily member 11 (Mus musculus); assay: Inhibition of recombinant mouse RANKL-induced NF-kappaB expression in nuclear extracts of mouse RAW264.7 cells assessed as decrease in ratio of NF-kappaB to TBP level at 5 uM preincubated for 1 hr followed by RANKL addition measured after 24 hrs by Western blot analysis relative to control
Method in brief: (§2)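 RAW264.7 cells (1 × 10⁵ per dish) grew in DMEM/10% FBS for 24 h. They were pretreated with compound in α-MEM/10% FBS for 1 h, then given RANKL (100 ng/mL) for 24 h. Nuclear extracts (18 µg protein) were run on 12% SDS–PAGE and immunoblotted for NF-κB p65, NFATc1 and TBP (loading reference) with ECL detection. More than two cultures.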

[10] = target: T1, Tumor necrosis factor ligand superfamily member 11 (Mus musculus); assay: Inhibition of recombinant mouse RANKL-induced NF-kappaB expression in nuclear extracts of mouse RAW264.7 cells assessed as decrease in ratio of NFATc1 to TBP level at 5 uM preincubated for 1 hr followed by RANKL addition measured after 24 hrs by Western blot analysis relative to control; method in brief: as §2
[11] = target: T1, Tumor necrosis factor ligand superfamily member 11 (Mus musculus); assay: Inhibition of recombinant mouse RANKL-induced bone resorptive activity of mature osteoclasts derived from mouse RAW264.7 cells assessed as attenuation of resorbing pit formation on dentine slices after 4 days by toluidine blue staining assay; type: tissue-based
Method in brief: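 Cells (1 × 10⁴ per well) were seeded on dentine slices in α-MEM with 10% FBS, 2 mM L-glutamine and RANKL 100 ng/mL, plus compound at 7.5, 5 or 2.5 µM. Medium was refreshed every 2 days. On day 4 cells were removed with 1 M NH₄OH and slices stained with 0.1% toluidine blue. Resorbed/total area was expressed as % of control, from more than 6 slices.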

N#Cc1ccc(-n2c(=O)oc3ccc(-c4ccc(F)cc4F)cc3c2=O)cc1
inhibition [1]: 29.4%
viability at 24 h, 5 µM [2]: 108%

O=c1oc2ccc(-c3ccc(F)cc3F)cc2c(=O)n1-c1cccc(C(F)(F)F)c1
inhibition [1]: 62.9%
viability at 24 h, 5 µM [2]: 100%
inhibition [3]: Dose-dependent effect

O=c1oc2ccc(-c3ccc(F)cc3F)cc2c(=O)n1-c1ccc(C(F)(F)F)cc1
inhibition [1]: 16.9%
viability at 24 h, 5 µM [2]: 103%

N#Cc1cccc(-n2c(=O)oc3ccc(-c4ccc(F)cc4F)cc3c2=O)c1
inhibition [1]: 34%
viability at 24 h, 5 µM [2]: 103%

COc1cccc(-n2c(=O)oc3ccc(-c4ccc(F)cc4F)cc3c2=O)c1
inhibition [1]: 30.8%
viability at 24 h, 5 µM [2]: 106%

O=c1oc2ccc(-c3ccc(F)cc3F)cc2c(=O)n1-c1ccc(F)c(F)c1
inhibition [1]: 17.4%
viability at 24 h, 5 µM [2]: 72.2%

O=c1oc2ccc(-c3ccc(F)cc3F)cc2c(=O)n1-c1cc(F)ccc1F
inhibition [1]: 86.8%
viability at 24 h, 5 µM [2]: 86.6%
inhibition [3]: Dose-dependent effect
inhibition [4]: Active
inhibition [5]: Active
inhibition [6]: Active
inhibition [7]: Active
inhibition [8]: Active
fold change (FC) [9]: 0.69
fold change (FC) [10]: 0.61
inhibition [11]: Dose-dependent effect

O=c1oc2ccc(-c3ccc(F)cc3F)cc2c(=O)n1-c1ccc(Cl)cc1F
inhibition [1]: 19.4%
viability at 24 h, 5 µM [2]: 96.2%

O=c1oc2ccc(-c3ccc(F)cc3F)cc2c(=O)n1-c1ccc(F)cc1F
inhibition [1]: 42.3%
viability at 24 h, 5 µM [2]: 96.5%

O=c1oc2ccc(-c3ccc(F)cc3F)cc2c(=O)n1-c1ccccc1C(F)(F)F
inhibition [1]: 31.6%
viability at 24 h, 5 µM [2]: 95.5%

C#Cc1cccc(-n2c(=O)oc3ccc(-c4ccc(F)cc4F)cc3c2=O)c1
inhibition [1]: 57.5%
viability at 24 h, 5 µM [2]: 88.4%
inhibition [3]: Dose-dependent effect
inhibition [4]: Active
inhibition [5]: Active
inhibition [6]: Active
inhibition [7]: Active

COc1ccc(-n2c(=O)oc3ccc(-c4ccc(F)cc4F)cc3c2=O)cc1OC
inhibition [1]: 21.2%
viability at 24 h, 5 µM [2]: 103%
